Assay results published in ChEMBL document CHEMBL1145796, “Neuromuscular blocking activity and therapeutic potential of mixed-tetrahydroisoquinolinium halofumarates and halosuccinates in rhesus monkeys” (2003).

Experiments:
[1] = Time from injection to 95% recovery of the twitch response at the ED95 dose in male Rhesus monkey.; assay type: functional, Cercopithecidae
Method in brief: (§1)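 Anesthetized, ventilated male rhesus monkeys received sequential iv bolus doses with extensor digitorum twitch recorded. Onset is injection to peak twitch inhibition. Duration is injection to 95% twitch recovery. Values at the ED95 were read from plots of onset or duration vs dose. Means ± SE across animals.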

[2] = Time from injection to peak inhibition of twitch response at the ED95 dose in male Rhesus monkey.; assay type: functional, Cercopithecidae; method in brief: as §1
[3] = Dose required for 100% suppression of the twitch response at the extensor digitorum in male Rhesus monkey; assay type: functional; details: Cercopithecidae
Method in brief: (§2)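 Adult male rhesus monkeys (8–15 kg) under ketamine (5 mg/kg i.m.) and pentobarbital (2–5 mg/kg iv) induction, then N2O 60%/O2 40%/halothane 0.5–1%, ventilated, core temperature 37–38 °C. Twitch of extensor digitorum was recorded after ≥20 min stable baseline. Sequential iv bolus doses from 0.03 to 6.4 mg/kg. Per-animal ED95 came from log-probability regression of dose vs % block. Other lines give the single dose tested with its % block.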

[4] = Dose required for 93% suppression of the twitch response at the extensor digitorum in male Rhesus monkey; assay type: functional; details: Cercopithecidae; method in brief: as §2
[5] = Selectivity index is changes in heart rate(cv dose) to the suppression of twitch response (ED95) in male Rhesus monkey; assay type: functional, Cercopithecidae
Method in brief: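 Same anesthetized male rhesus preparation, with blood pressure, heart rate and EKG recorded alongside twitch during sequential iv doses up to 6.4 mg/kg. Cardiovascular threshold dose is the dose giving ≥10% change in heart rate or mean arterial pressure. Index = mean threshold dose / mean ED95 (extensor digitorum).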

[6] = Dose required for 80% suppression of the twitch response at the extensor digitorum in male Rhesus monkey; assay type: functional; details: Cercopithecidae; method in brief: as §2
[7] = Time from injection to peak inhibition of twitch response at a dose of 0.4 mg/kg in male Rhesus monkey was evaluated; assay type: functional, Cercopithecidae
Method in brief: (§3)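 Single iv bolus of 0.2 or 0.4 mg/kg in anesthetized, ventilated male rhesus monkeys, with extensor digitorum twitch recorded. Onset taken from injection to peak twitch inhibition at the given dose. Means ± SE, N = number of animals.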

[8] = Dose required for 95% suppression of the twitch response at the extensor digitorum in male Rhesus monkey.; assay type: functional, Cercopithecidae; details: Cercopithecidae; read-out: ED95; method in brief: as §2
[9] = Time from injection to peak inhibition of twitch response at a dose of 0.2 mg/kg in male Rhesus monkey was evaluated; assay type: functional, Cercopithecidae; method in brief: as §3
[10] = Time from injection to 95% recovery of twitch response at a dose of 0.2 mg/kg in male Rhesus monkey was evaluated
[11] = Time from injection to 95% recovery of twitch response at a dose of 0.4 mg/kg in male Rhesus monkey was evaluated
[12] = Dose required for 41% suppression of the twitch response at the extensor digitorum in male Rhesus monkey; assay type: functional; details: Cercopithecidae; method in brief: as §2
[13] = Dose required for 91% suppression of the twitch response at the extensor digitorum in male Rhesus monkey; assay type: functional; details: Cercopithecidae; method in brief: as §2

Row | SMILES | Duration [1] [min] | Onset [2] [s] | Selectivity index [5] | ED95 [8] [mg/kg] | also measured
1 | COc1cc2c(cc1OC)[C@H](c1cc(OC)c(OC)c(OC)c1)[N@@+](C)(CCCOC(=O)C[C@H](F)C(=O)OCCC[N@+]1(C)CCc3cc(OC)c(OC)cc3[C@H]1Cc1cc(OC)c(OC)c(OC)c1)CC2.[Cl-].[Cl-] | 35 | 80 |  |  | ED95 [3]: 0.05 mg/kg
2 | COc1cc(C2c3c(cc(OC)c(OC)c3OC)CC[N@@+]2(C)CCCOC(=O)/C(Cl)=C/C(=O)OCCC[N@+]2(C)CCc3cc(OC)c(OC)c(OC)c3[C@H]2c2cc(OC)c(OC)c(OC)c2)cc(OC)c1OC.[Cl-].[Cl-] (some centres undefined) | 3.6 | 45 | 1 |  | ED95 [4]: 2 mg/kg
3 | COc1cc2c(cc1OC)[C@H](c1cc(OC)c(OC)c(OC)c1)[N@@+](C)(CCCOC(=O)CCCCCC(=O)OCCC[N@+]1(C)CCc3cc(OC)c(OC)cc3[C@H]1Cc1cc(OC)c(OC)c(OC)c1)CC2.[Cl-].[Cl-] | 7.1 | 40 |  |  | ED95 [6]: 0.2 mg/kg
4 | COc1cc2c(cc1OC)[C@@H](c1cc(OC)c(OC)c(OC)c1)[N@+](C)(CCCOC(=O)CCCCCCC(=O)OCCC[N@+]1(C)CCc3cc(OC)c(OC)cc3[C@H]1Cc1cc(OC)c(OC)c(OC)c1)CC2.[Cl-].[Cl-] | 8.6 | 75 | 47 | 0.103 | Onset [7]: 25 s; Onset [9]: 50 s; Duration [10]: 14.6 min; Duration [11]: 16.9 min
5 | COc1cc2c(cc1OC)[C@H](c1cc(OC)c(OC)c(OC)c1)[N@@+](C)(CCCOC(=O)/C(Cl)=C/C(=O)OCCC[N@+]1(C)CCc3cc(OC)c(OC)c(OC)c3[C@H]1Cc1cc(OC)c(OC)c(OC)c1)CC2.COc1cc2c(cc1OC)[C@H](c1cc(OC)c(OC)c(OC)c1)[N@@+](C)(CCCOC(=O)/C=C(\Cl)C(=O)OCCC[N@+]1(C)CCc3cc(OC)c(OC)c(OC)c3[C@H]1Cc1cc(OC)c(OC)c(OC)c1)CC2.[Cl-].[Cl-].[Cl-].[Cl-] | 6.5 | 145 |  |  | ED95 [12]: 0.05 mg/kg
6 | COc1cc2c(cc1OC)[C@H](c1cc(OC)c(OC)c(OC)c1)[N@@+](C)(CCCOC(=O)/C=C(\F)C(=O)OCCC[N@+]1(C)CCc3cc(OC)c(OC)cc3[C@H]1Cc1cc(OC)c(OC)c(OC)c1)CC2.[Cl-].[Cl-] | 4.4 | 66 | 37 | 0.137 | 
7 | COc1ccc([C@H]2c3cc(OC)c(OC)cc3CC[N@+]2(C)CCCOC(=O)/C=C(\Cl)C(=O)OCCC[N@+]2(C)CCc3cc(OC)c(OC)cc3[C@H]2Cc2cc(OC)c(OC)c(OC)c2)cc1.[Cl-].[Cl-] | 7.4 | 69 | 6 | 0.136 | 
8 | COc1cc2c(cc1OC)[C@H](c1cc(OC)c(OC)c(OC)c1)[N@@+](C)(CCCOC(=O)CC(F)(F)C(=O)OCCC[N@+]1(C)CCc3cc(OC)c(OC)cc3[C@H]1Cc1cc(OC)c(OC)c(OC)c1)CC2.[Cl-].[Cl-] | 7.3 | 78 | 96 | 0.056 | Onset [7]: 22 s; Onset [9]: 37 s; Duration [10]: 10.3 min; Duration [11]: 13 min
9 | COc1cc2c(cc1OC)[C@@H](c1cc(OC)c(OC)c(OC)c1)[N@+](C)(CCCOC(=O)/C=C(\Cl)C(=O)OCCC[N@+]1(C)CCc3cc(OC)c(OC)c(OC)c3[C@H]1Cc1cc(OC)c(OC)c(OC)c1)CC2.[Cl-].[Cl-] | 9.9 | 113 | 15 | 0.053 | 
10 | COc1cc2c(cc1OC)[C@H](c1cc(OC)c(OC)c(OC)c1)[N@@+](C)(CCCOC(=O)/C=C(\Cl)C(=O)OCCC[N@+]1(C)CCc3cc(OC)c(OC)c(OC)c3[C@H]1Cc1cc(OC)c(OC)c(OC)c1)CC2.[Cl-].[Cl-] | 13.3 | 160 |  |  | ED95 [13]: 0.05 mg/kg
